# Measurements pooled from the literature.
# Lines come from different studies, so protocols differ.
# Target: Serine/threonine-protein kinase SBK1 (SBK1, Homo sapiens, UniProt Q52WX2)
SMILES,assay,setting,endpoint,value
COc1cc(Cl)c(C(=O)N[C@@H](CN[C@H]2CC[C@@H](N)CC2)Cc2ccc(C#N)cc2)cc1-c1ccc(CN[C@H](C)c2ccc(C)cc2)o1,"enzyme activity, inhibitor",1 µM,remaining activity,98%
Cc1ccc(C(=O)Nc2ccc(CN3CCN(C)CC3)c(C(F)(F)F)c2)cc1C#Cc1cnc2cccnn12,"enzyme activity, inhibitor",23.5 nM,remaining activity,80%
CN(c1ccnc(CNc2nc(Nc3ccc4c(c3)CC(=O)N4)ncc2C(F)(F)F)n1)S(C)(=O)=O,"cell-free assay, competition with immobilised ligand",1 µM,remaining binding,34%
O=C(Nc1cnn(-c2csc(C(=O)NC3COC3)c2)c1)Nc1ccccc1Cl,"enzyme activity, inhibitor",5 µM,remaining activity,99.1%
CN1CC(Oc2cnc(C#N)cc2-c2ccn3nc(NC(=O)C4CC4)cc3c2)C1,"enzyme activity, inhibitor",1 µM,inhibition,15%
COc1ccc2c(c1)O[C@H](c1ccc(OC)c(OC)c1)C[C@@H]2NC(=O)C1(c2ccc3c(c2)OC(F)(F)O3)CC1,"cell-free assay, competition with immobilised ligand",1 µM,remaining binding,90%
Nc1ncnc2occ(-c3ccc(NC(=O)Nc4cc(C(F)(F)F)ccc4F)cc3)c12,"cell-free assay, inhibitor",20 µM,remaining signal,6.7%
Cc1sc(C(=O)NC2COC2)cc1-n1cc(NC(=O)Nc2c(F)cccc2Cl)cn1,"enzyme activity, inhibitor",10 µM,remaining activity,87.5%
